Values joined by “and” are separate entries in the source; they are usually repeats but may differ in a detail not shown here. Equal entries are not always repeated.
Assays:
[1] = system: spleen; assay: Spleen phenotyping by flow cytometry after 28-day dermal exposure; type: in vivo, B6C3F1 mice; details: 28 days
Summary of the method: (§1)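 Female B6C3F1 mice (5/group) received 25 μl/ear daily to the dorsal ears in acetone. About 24 h after the last dose, tissues went into RPMI: both auricular dLNs, half spleen and one ear pinna. Single-cell suspensions were acquired on an LSR II, with populations gated per supplemental strategy and FMO gating controls. Results are mean ± SE, n=5, by one-way ANOVA.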

[2] = system: liver (caudate); assay: Liver gene expression; type: in vivo, B6C3F1 mice; details: dermal, 28 days
Summary of the method: (§2)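 Dosing was daily topical to both dorsal ears (25 μl/ear, acetone vehicle) in female B6C3F1 mice. Liver caudate lobe or half ear pinna was stored in RNAlater and homogenized in RLT buffer. RNA was isolated on RNeasy columns with DNase, and 1–2 μg was reverse-transcribed. TaqMan real-time PCR was read as 2−ΔΔCT vs vehicle, normalized to β-actin. Statistics: ANOVA/Dunnett's, or Kruskal-Wallis/Dunn's for unequal variance.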

[3] = system: auricular draining lymph nodes (dLNs); assay: Draining lymph node phenotyping by flow cytometry after 28-day dermal exposure; type: in vivo, B6C3F1 mice; details: 28 days
Summary of the method: as §1

[4] = PFAS concentration in pooled urine; type: in vivo, B6C3F1 mice; details: 5%, dermal, 28 days; 5 pooled samples
Summary of the method: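 Urine was caught in a weigh boat as it was excreted during CO2 euthanasia, about 24 h after the final daily ear dose (25 μl/ear, acetone vehicle; female B6C3F1 mice). The 5 mice per group were pooled, with variable volume. Samples underwent solid-phase extraction and LC/MS/MS, as linear isomer for short-chain analytes and linear plus branched for the comparator. Each group gave a single value without statistics.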

[5] = system: B6C3F1 mice; assay: Organ weights and body weight after 28-day dermal exposure; type: in vivo; details: 28 days; for body weight or overt signs of toxicity: 1.25–5%; for Liver weight (% body weight), increase vs vehicle-treated mice: 5%
[6] = system: liver; assay: Liver histopathology after 28-day dermal exposure; type: in vivo, B6C3F1 mice; details: 28 days, mice affected of 5
Summary of the method: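 Female B6C3F1 mice (5/group) received 25 μl/ear on the dorsal ear surfaces daily, with acetone as vehicle. Tissues were formalin-fixed about 24 h after the last dose: liver remainder, half spleen, right kidney and half ear pinna. Sections were paraffin-embedded, cut at 5 μm and stained with H&E. A veterinary pathologist read them per STP guideline and graded 1 (minimal) to 5 (severe) by extent.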

[7] = system: ear pinna; assay: Skin; type: in vivo, B6C3F1 mice; details: dermal, 28 days; for skin Pparδ gene expression: 1.25–5%
Summary of the method: as §2

## O=C(O)C(F)(F)C(F)(F)C(F)(F)C(F)(F)C(F)(F)F [PFHxA, perfluorohexanoic acid]
[1]; 2.5%
  spleen MFI of CD86 on B-cells: increase
  spleen NK cell frequency: increase
  spleen frequency of CD11b + Ly6C + cells: significant decrease
[1]; 5%
  spleen MFI of CD86 on B-cells: increase
  spleen frequency of CD11b + Ly6C + cells: significant decrease
[2]; 1.25%
  liver Pparδ expression: decreasing
[2]; 2.5%
  liver Acox1 gene expression: increase
  liver Fabp1 gene expression: increased
  liver Pparδ expression: decreasing
[2]; 5%
  liver Cd36 gene expression, increase: 4.6 fold
  liver Ehhadh gene expression, increase: 4.8 fold
  liver Pparδ expression: decreasing
[3]; 1.25%
  dLN B-cells cell number: 28.40 ± 6.63 × 10^5
  dLN B-cells frequency: 18.06 ± 2.12%
  dLN CD4^+ cell number: 5.93 ± 0.59 × 10^6
  dLN CD4^+ frequency: 40.24 ± 1.70%
  dLN CD8^+ cell number: 42.50 ± 4.15 × 10^5
  dLN CD8^+ frequency: 28.94 ± 1.29%
  dLN CD11b+ cell number: 16.20 ±3.71 × 10^4
  dLN CD11b+ frequency: 1.04 ± 0.12%
  dLN CD86 B-cells: 98.74 ±6.64 MFI
  dLN CD86 DCs: 11.60 ± 1.51 MFI x 10^2
  dLN Dendritic Cells cell number: 29.00 ±2.99 × 10^4
  dLN Dendritic Cells frequency: 2.01 ± 0.22 %
  dLN Eosinophils cell number: 96.70 ± 17.60 × 10^2
  dLN MHCII B-cells: 7.07 ± 0.37 MFI × 10^2
  dLN MHCII DCs: 57.30 ±2.79 MFI × IQ^2
  dLN NK cell number: 11.60 ±0.64 × 10^4
  dLN NK frequency: 0.82 ± 0.08%
  dLN Neutrophils cell number: 18.80 ±5.25 × 10^2
  dLN Total Cellularity: 15.00 ± 1.92 × 10^6
[3]; 2.5%
  dLN B-cells cell number: 32.50 ± 3.50 × 10^5
  dLN B-cells frequency: 15.94 ± 0.38%
  dLN CD4^+ cell number: 8.16 ± 0.58 × 10^6
  dLN CD4^+ frequency: 40.56 ± 1.03%
  dLN CD8^+ cell number: 56.80 ± 5.72 × 10^5
  dLN CD8^+ frequency: 27.94 ± 0.36%
  dLN CD11b+ cell number: 25.30 ± 2.29 × 10^4
  dLN CD11b+ frequency: 1.25 ± 0.04 %
  dLN CD86 B-cells: 93.54 ± 1.71 MFI
  dLN CD86 DCs: 13.20 ± 1.29 MFI x 10^2
  dLN Dendritic Cells cell number: 47.00 ± 5.39 × 10^4
  dLN Dendritic Cells frequency: 2.32 ± 0.14 %
  dLN Eosinophils cell number: 140.00 ± 17.30 × 10^2
  dLN MHCII B-cells: 7.16 ± 0.11 MFI × 10^2
  dLN MHCII DCs: 63.50 ± 5.71 MFI × IQ^2
  dLN NK cell number: 19.50 ± 2.26 × 10^4
  dLN NK frequency: 0.95 ± 0.03 %
  dLN Neutrophils cell number: 21.50 ± 1.28 × 10^2
  dLN Total Cellularity: 20.30 ± 1.81 × 10^6
[3]; 5%
  dLN B-cells cell number: 37.30 ± 1.54 × 10^5
  dLN B-cells frequency: 17.38 ± 0.94%
  dLN CD4^+ frequency: 41.58 ± 0.62%
  dLN CD8^+ cell number: 58.40 ± 4.46 × 10^5
  dLN CD8^+ frequency: 26.82 ± 0.64%
  dLN CD11b+ cell number: 26.00 ± 3.54 × 10^4
  dLN CD11b+ frequency: 1.18 ± 0.11%
  dLN CD86 B-cells: 101.54 ± 3.64 MFI
  dLN CD86 DCs: 9.15 ± 0.71 MFI x 10^2
  dLN Dendritic Cells cell number: 35.40 ± 5.48 × 10^4
  dLN Dendritic Cells frequency: 1.60 ± 0.19%
  dLN Eosinophils cell number: 142.00 ± 22.90 × 10^2
  dLN MHCII B-cells: 8.02 ± 0.64 MFI × 10^2
  dLN NK cell number: 17.70 ± 2.11 × 10^4
  dLN NK frequency: 0.80 ± 0.06%
  dLN Neutrophils cell number: 16.70 ± 2.99 × 10^2
  dLN Total Cellularity: 21.70 ± 1.26 × 10^6
[4]
  urine PFAS concentration: 1700 µg/mL
[5]
  body weight or overt signs of toxicity: no changes
  Liver weight (% body weight), increase vs vehicle-treated mice: 9%
[6]; 1.25%
  Liver: Hypertrophy, centrilobular, hepatocyte, Mild (incidence): 0
  Liver: Hypertrophy, centrilobular, hepatocyte, Minimal (incidence): 2/5 and 2
[6]; 2.5%
  Liver: Hypertrophy, centrilobular, hepatocyte, Mild (incidence): 0
  Liver: Hypertrophy, centrilobular, hepatocyte, Minimal (incidence): 5/5 and 5
[6]; 5%
  Liver: Hypertrophy, centrilobular, hepatocyte, Mild (incidence): 0
  Liver: Hypertrophy, centrilobular, hepatocyte, Minimal (incidence): 5/5 and 5
[7]
  skin Pparδ gene expression: no changes
[7]; 2.5%
  skin Flg gene expression: increased
  skin Pparγ gene expression: decreased
[7]; 5%
  skin Flg gene expression: increased
  skin Lor gene expression: increased
  skin PPARα gene expression: decreased
  skin Pparγ gene expression: decreased
  skin S100a8 gene expression, increase: 16.8 fold

## O=C(O)C(F)(F)C(F)(F)C(F)(F)C(F)(F)F [PFPeA, perfluoropentanoic acid]
[1]; 1.25%
  spleen NK cell frequency: increase
[1]; 2.5%
  spleen MFI of CD86 on B-cells: increase
  spleen MFI of MHCII on B-cells: increase
  spleen NK cell frequency: increase
  spleen number of CD4^+ T-cells: significant decrease
  spleen number of CD11b + Ly6C− cells: significant decrease
[1]; 5%
  spleen MFI of CD86 on B-cells: increase
  spleen MFI of MHCII on B-cells: increase
  spleen NK cell frequency: increase
[2]; 2.5%
  liver Pltp gene expression: increase
  liver Pparδ expression: decreasing
  liver Serpine1 gene expression, increase: 8 fold
[2]; 5%
  liver Acox1 gene expression: increase
  liver Cd36 gene expression, increase: 6.5 fold
  liver Ehhadh gene expression, increase: 8.8 fold
  liver Fabp1 gene expression: increased
  liver Pltp gene expression: increase
  liver Pparγ expression: increasing
  liver Pparδ expression: decreasing
  liver Serpine1 gene expression, increase: 11.3 fold
[3]; 1.25%
  dLN B-cells cell number: 8.67 ± 0.72 × 10^5
  dLN B-cells frequency: 14.18 ± 0.59%
  dLN CD4^+ cell number: 2.63 ± 0.27 × 10^6
  dLN CD4^+ frequency: 42.52 ± 0.79%
  dLN CD8^+ cell number: 18.60 ± 0.18 × 10^5
  dLN CD8^+ frequency: 30.24 ± 0.44%
  dLN CD11b+ cell number: 7.21 ± 1.61 × 10^4
  dLN CD11b+ frequency: 1.26 ± 0.29%
  dLN CD86 B-cells: 1140.40 ± 46.06 MFI
  dLN CD86 DCs: 42.60 ± 1.44 MFI x 10^2
  dLN Dendritic Cells cell number: 6.24 ± 0.42 × 10^4
  dLN Dendritic Cells frequency: 1.02 ± 0.03%
  dLN Eosinophils cell number: 20.90 ± 7.02 × 10^2
  dLN MHCII B-cells: 105.00 ± 1.83 MFI × 10^2
  dLN NK cell number: 3.23 ± 0.30 × 10^4
  dLN NK frequency: 0.53 ± 0.03%
  dLN Neutrophils cell number: 12.30 ± 1.75 × 10^2
  dLN Total Cellularity: 6.15 ± 0.57 × 10^6
[3]; 2.5%
  dLN B-cells cell number: 12.60 ± 2.36 × 10^5
  dLN B-cells frequency: 15.00 ± 0.92 %
  dLN CD4^+ cell number: 3.34 ± 0.55 × 10^6
  dLN CD4^+ frequency: 39.54 ± 0.62 %
  dLN CD8^+ cell number: 25.00 ± 3.80 × 10^5
  dLN CD8^+ frequency: 29.96 ± 0.86%
  dLN CD11b+ cell number: 17.00 ± 4.33 × 10^4
  dLN CD11b+ frequency: 1.92 ± 0.19%
  dLN CD86 B-cells: 1131.40 ± 96.26 MFI
  dLN CD86 DCs: 40.30 ± 1.05 MFI x 10^2
  dLN Dendritic Cells cell number: 10.40 ± 1.31 × 10^4
  dLN Dendritic Cells frequency: 1.31 ± 0.15%
  dLN Eosinophils cell number: 81.90 ± 15.70 × 10^2
  dLN MHCII B-cells: 115.00 ± 6.25 MFI × 10^2
  dLN NK cell number: 5.52 ± 0.71 × 10^4
  dLN NK frequency: 0.69 ± 0.07%
  dLN Neutrophils cell number: 19.10 ± 3.38 × 10^2
  dLN Total Cellularity: 8.45 ± 1.43 × 10^6
[3]; 5%
  dLN B-cells cell number: 17.00 ± 1.58 × 10^5
  dLN B-cells frequency: 16.22 ± 0.70 %
  dLN CD4^+ cell number: 3.99 ± 0.36 × 10^6
  dLN CD4^+ frequency: 38.02 ± 0.95 %
  dLN CD8^+ cell number: 30.20 ± 0.23 × 10^5
  dLN CD8^+ frequency: 28.88 ± 0.40%
  dLN CD11b+ cell number: 24.00 ± 3.48 × 10^4
  dLN CD11b+ frequency: 2.26 ± 0.17%
  dLN CD86 B-cells: 1188.80 ± 47.41 MFI
  dLN CD86 DCs: 36.80 ± 2.23 MFI x 10^2
  dLN Dendritic Cells cell number: 12.60 ± 1.09 × 10^4
  dLN Dendritic Cells frequency: 1.21 ± 0.08%
  dLN Eosinophils cell number: 140.00 ± 23.00 × 10^2
  dLN MHCII B-cells: 126.00 ± 6.53 MFI × 10^2
  dLN NK cell number: 7.50 ± 0.56 × 10^4
  dLN NK frequency: 0.73 ± 0.05%
  dLN Neutrophils cell number: 22.40 ± 5.58 × 10^2
  dLN Total Cellularity: 10.50 ± 0.93 × 10^6
[4]
  urine PFAS concentration: 5600 µg/mL
[5]
  body weight or overt signs of toxicity: no changes
  Liver weight (% body weight), increase vs vehicle-treated mice: 12%
[6]; 1.25%
  Liver: Hypertrophy, centrilobular, hepatocyte, Mild (incidence): 0
  Liver: Hypertrophy, centrilobular, hepatocyte, Minimal (incidence): 5/ 5 and 5
[6]; 2.5%
  Liver: Hypertrophy, centrilobular, hepatocyte, Mild (incidence): 5/5 and 5
  Liver: Hypertrophy, centrilobular, hepatocyte, Minimal (incidence): 0
[6]; 5%
  Liver: Hypertrophy, centrilobular, hepatocyte, Mild (incidence): 5/5 and 5
  Liver: Hypertrophy, centrilobular, hepatocyte, Minimal (incidence): 0
[7]; 1.25%
  skin Krt10 gene expression: increased
  skin Pparγ gene expression: decreased
[7]
  skin Pparδ gene expression: no changes
[7]; 2.5%
  skin Krt10 gene expression: increased
  skin Pparγ gene expression: decreased
[7]; 5%
  skin Flg gene expression: increased
  skin Il6 gene expression, increase: 2.5 fold
  skin Krt10 gene expression: increased
  skin PPARα gene expression: decreased
  skin Pparγ gene expression: decreased
  skin S100a7a gene expression, increase: 42.5 fold
  skin Serpine1 gene expression, increase: 3 fold
  skin Tslp gene expression, increase: 3 fold

— PMC9989852 (Food and chemical toxicology : an international journal …, 2022)
